Measured values as given in PMC8099043 (Pharmacology Research & Perspectives, 2021).
Read-outs that look alike come from different tables or passages of the source. Values belong to the compound of their own block, whether it stands above or below them.

Columns and labels:
[1] = system: rivaroxaban metabolism in rat liver microsomes (RLMs); assay: Inhibition of rivaroxaban metabolism by naringenin in rat liver microsomes; assay type: in vitro ADME, Sprague–Dawley rat; conditions: RLMs, Lineweaver-Burk plot
In short: (§1)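 Flavonoid test compound and substrate were incubated with rat liver microsomes (1 mg/ml) in 100 mM potassium phosphate, pH 7.4. After 5 min preincubation at 37 °C, 1 mM NADPH (final) started the reaction, which ran 30 min. It was quenched with acetonitrile plus diazepam IS, centrifuged and analysed by UPLC‑MS/MS. IC50 used 10 μM substrate with test compound at 1–100 μM.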

[2] = system: rivaroxaban metabolism in rat liver microsomes; assay: as above; assay type: in vitro ADME, Sprague–Dawley rat; conditions: Sprague-Dawley, rat, rat liver microsomes, pH 7.4, probe rivaroxaban (10 μM)
In short: as §1

[3] = system: rat liver microsomes (RLMs); assay: Michaelis–Menten kinetics of rivaroxaban metabolism in RLMs; assay type: in vitro ADME, Sprague–Dawley rat
In short: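 Rat liver microsomes (1 mg/ml, 100 mM potassium phosphate, pH 7.4) were incubated with substrate over nine levels spanning 1–200 μM. Preincubation was 5 min at 37 °C, then 1 mM NADPH (final) started a 30 min reaction. It was stopped with acetonitrile plus diazepam IS, centrifuged, and the supernatant was run on UPLC‑MS/MS (positive ESI, MRM). Km came from a Michaelis–Menten fit; mean ± SD, n = 3.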

[4] = assay type: in vivo, Sprague–Dawley rat
[5] = cited from earlier work
[6] = with ticagrelor, rats; cited from earlier work
[7] = pre-treatment of rats with naringenin for 2 weeks vs control; cited from earlier work
[8] = Control group: rivaroxaban 10 mg/kg oral gavage only, rats, n = 6
[9] = pretreatment of rat with naringenin for 14 days
[10] = 10 mg rivaroxaban in combination with 200 mg ketoconazole once daily
[11] = co-administration with rifampicin
[12] = single-dose rivaroxaban co-administrated with ritonavir

Ki ([1]; rivaroxaban 5-40 μM, naringenin 0-80 μM): 54.9 µM | IC50 at 30 min [2]: 38.9 µM
Structure (SMILES): O=C1C[C@@H](c2ccc(O)cc2)Oc2cc(O)cc(O)c21 [naringenin]
inhibition type [1]: mixed inhibition

Km ([3]; read-out: Km of rivaroxaban metabolism, rivaroxaban 1-200 μM): 18.4 µM | AUC(0–t) ([4]; Control group: rivaroxaban 10 mg/kg oral gavage only, rats (abstract)): 2406.28 ± 519.69 µg/h/L | AUC(0–t) [4, 8]: 2406.28 ± 519.69 µg/h/L | AUC(0–∞) [4, 8]: 2438.52 ± 529.29 ng/mL/h | AUC(0–t) ([4]; Experimental group: naringenin 10 mg/kg/day for 2 weeks, then rivaroxaban 10 mg/kg oral, rats (abstract)): 4005.04 ± 1172.76 µg/h/L | Tmax ([4]; male, Sprague-Dawley, rat, plasma, po, 10 mg/kg): 3.4 ± 0.548 h | increase of AUC of rivaroxaban, experimental group vs control [4, 9]: 1.7 times | increase of Cmax of rivaroxaban, experimental group vs control [4, 9]: 1.6 times
Structure (SMILES): O=C(NC[C@H]1CN(c2ccc(N3CCOCC3=O)cc2)C(=O)O1)c1ccc(Cl)s1 [rivaroxaban]
Vmax of rivaroxaban metabolism ([3]; rivaroxaban 1-200 μM): 4.35 pmol/min/mg | increase of AUC of rivaroxaban [5, 10]: 82% | increase of Cmax of rivaroxaban [5, 10]: 53% | reduction of body clearance rate of rivaroxaban [5, 10]: 45% | decrease of AUC of rivaroxaban [5, 11]: 50% | decrease of Cmax of rivaroxaban [5, 11]: 22% | increase of AUC of rivaroxaban [5, 12]: 150% | increase of Cmax of rivaroxaban [5, 12]: 60% | increase of AUC of rivaroxaban [6]: more than twice | increase of Cmax of rivaroxaban [6]: more than twice

Structure (SMILES): C[C@@H]1CCN(C(=O)CC#N)C[C@@H]1N(C)c1ncnc2[nH]ccc12 [tofacitinib]
increase of AUC of tofacitinib [7]: 1.76 fold
